ChEMBL document CHEMBL5223110, “Novel allosteric glutaminase 1 inhibitors with macrocyclic structure activity relationship analysis” (Bioorg Med Chem Lett, 2022)
pIC50: −log10 of the molar value.

Tests used:
[1] = target: T1, Glutaminase kidney isoform, mitochondrial (Homo sapiens, UniProt O94925); experiment: Inhibition of GLS1 (unknown origin)
T1 sequence (O94925 whole entry): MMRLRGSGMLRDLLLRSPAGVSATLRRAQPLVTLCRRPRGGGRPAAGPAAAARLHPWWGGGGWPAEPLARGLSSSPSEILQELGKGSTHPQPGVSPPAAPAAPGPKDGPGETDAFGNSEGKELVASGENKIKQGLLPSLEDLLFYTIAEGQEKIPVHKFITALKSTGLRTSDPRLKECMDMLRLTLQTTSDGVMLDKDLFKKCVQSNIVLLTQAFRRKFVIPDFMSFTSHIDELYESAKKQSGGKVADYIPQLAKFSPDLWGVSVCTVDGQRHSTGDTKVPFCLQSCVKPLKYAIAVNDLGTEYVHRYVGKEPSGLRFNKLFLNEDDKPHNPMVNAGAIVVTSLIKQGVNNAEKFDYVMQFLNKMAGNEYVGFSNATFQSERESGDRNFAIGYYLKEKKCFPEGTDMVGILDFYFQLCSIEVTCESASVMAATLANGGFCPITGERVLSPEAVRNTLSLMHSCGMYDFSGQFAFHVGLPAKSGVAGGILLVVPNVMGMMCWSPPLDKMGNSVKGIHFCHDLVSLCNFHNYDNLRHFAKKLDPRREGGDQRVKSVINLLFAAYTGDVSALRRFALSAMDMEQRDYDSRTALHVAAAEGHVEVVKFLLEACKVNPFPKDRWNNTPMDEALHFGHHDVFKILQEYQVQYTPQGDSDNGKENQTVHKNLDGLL

[2] = system: LR; experiment: (§1) Antiproliferative activity against human LR cells incubated for 72 hrs by Celltiter-Glo assay; format: functional, cell-based
Outline: (§2)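 Cells treated with 0, 0.01, 0.03, 0.1, 0.3 and 1 μM of compound for 72 h. Viability read by CellTiter-Glo luminescence. IC50 taken from the dose–response curves. LR cells are LDK378-resistant. A549 and H460 carry co-occurring KRAS and KEAP1 mutations, and H358 carries a KRAS mutation only.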

[3] = system: NCI-H358; experiment: Antiproliferative activity against human NCI-H358 cells incubated for 72 hrs by Celltiter-Glo assay; format: functional, cell-based; settings: NCI-H358, 72 h; outline: as §2
[4] = system: NCI-H460; experiment: Antiproliferative activity against human NCI-H460 cells incubated for 72 hrs by Celltiter-Glo assay; format: functional, cell-based; settings: NCI-H460, 72 h; outline: as §2
[5] = as §1; format: functional, cell-based; outline: as §2
[6] = system: A549; experiment: Antiproliferative activity against human A549 cells incubated for 72 hrs by Celltiter-Glo assay; format: functional, cell-based; settings: A549, 72 h; outline: as §2

Compound | pIC50 [1] | Activity [2] | further results
O=C1Cc2cccc(c2)OCCOCCOc2cccc(c2)CC(=O)NC2=NN=C(CCCC3=NN=C(N1)S3)S2 | 5.40 |  | 
O=C1Cc2cccc(c2)OCCOCCOc2cccc(c2)CC(=O)Nc2ccc(nn2)CCCCc2ccc(nn2)N1 | 6.37 | Dose-Dependent Effect | 
O=C1Cc2cccc(c2)OCCOCCOCCOCCOc2cccc(c2)CC(=O)NC2=NN=C(CCCCC3=NN=C(N1)S3)S2 | 5.40 |  | 
O=C1Cc2cccc(c2)OCCOc2cccc(c2)CC(=O)NC2=NN=C(CCCCC3=NN=C(N1)S3)S2 | 6.01 |  | 
O=C1Cc2cccc(c2)OCCOc2cccc(c2)CC(=O)Nc2ccc(nn2)CCCCc2ccc(nn2)N1 | 6.74 | Dose-Dependent Effect | 
O=C1Cc2cccc(c2)OCCOCCOc2cccc(c2)CC(=O)NC2=NN=C(CCCCCC3=NN=C(N1)S3)S2 | 5.00 |  | 
O=C1Cc2ccc(cc2)OCCOCCOCCOc2cccc(c2)CC(=O)Nc2nnc(s2)CCCCc2nnc(s2)N1 | 5.52 |  | 
O=C1Cc2cccc(c2)OCCCCCOc2cccc(c2)CC(=O)Nc2nnc(s2)CCCCc2ccc(nn2)N1 | 6.00 |  | 
O=C1Cc2cccc(c2)OCCOCCOc2cccc(c2)CC(=O)Nc2nnc(s2)CCCCc2ccc(nn2)N1 | 6.40 | Dose-Dependent Effect | 
O=C1Cc2cccc(c2)OCCCCCCCOc2cccc(c2)CC(=O)Nc2nnc(s2)CCCCc2ccc(nn2)N1 | 5.52 |  | 
O=C(Cc1cccc(OC(F)(F)F)c1)Nc1ccc(CCCCc2nnc(NC(=O)Cc3ccccn3)s2)nn1 |  | Dose-Dependent Effect | pIC50 [3]: < 6.00; pIC50 [4]: 7.44; pIC50 [5]: > 7.00; pIC50 [6]: 7.59
O=C1Cc2cccc(c2)OCCCOCCCOc2cccc(c2)CC(=O)Nc2ccc(nn2)CCCCc2ccc(nn2)N1 | 6.51 | Dose-Dependent Effect | pIC50 [3]: < 6.00; pIC50 [4]: 7.06; pIC50 [5]: > 7.00; pIC50 [6]: 7.02
O=C1Cc2cccc(c2)OCCCOCCCOc2cccc(c2)CC(=O)Nc2nnc(s2)CCCCc2ccc(nn2)N1 | 6.10 |  | 
O=C1Cc2cccc(c2)OCCOCCOc2cccc(c2)CC(=O)NC2=NN=C(CCCCC3=NN=C(N1)S3)S2 | 5.70 |  | 
